Screens: PubChem, several laboratories
Most compounds without a hit are left out; they make up all but 1% or so of the library.
Hep lipid drop – modulators of hepatic lipid droplet formation | AML12 mouse hepatocytes, oleate lipid droplets, BODIPY imaging | inhibition, % at 6.5 µM | hit rate 0.4% among 240,000;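 active means lipid droplet intensity inhibited by at least 50%, with more than 500 cells counted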
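Material – AML12 mouse liver cells · Also added – oleate loading, 100 µM · Compound dosing – 6.5 µM single-point dosing · Times – overnight treatment with compound plus oleate · Measured by – fluorescence imaging, 20x objective, two fields per well · Read-out – percent inhibition of filter-corrected integrated lipid droplet intensity per well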
Arr AP2 block – blocks beta-arrestin peptide binding to AP2 adaptin; FITC-arrestin peptide / GST-AP2 beads, flow cytometry; AP2 beta2 appendage carries R879A mutation; inhibition, % at 10 µM; hit rate 0.31% among 340,000;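 active means inhibition above a set limit, near 3 SD of compounds lacking own fluorescence, cut at about 54% in these data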
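System: GST-AP2 R879A glutathione beads. Medium: PBS with 0.05% Tween 20 and 0.1% BSA. Also added: FITC-arrestin peptide, 50 nM. Incubation: 12 min plus 1 h, RT. Measured by: high-throughput flow cytometry of beads, ex 488, em 535 nm. Evaluation: percent drop in bead-associated FITC signal.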
Fh CTSL1 inh – cathepsin L1 inhibition, PFM18AAP counter-screen; hit rate 0.49% among 300,000; AID 1906; recombinant F. hepatica cathepsin L1, Z-Leu-Arg-MCA fluorescence; inhibition, % at 5.96 µM;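 active means inhibition above the mean of all tested compounds plus 3 SD, set per screening campaign, cut at about 17% in these data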
pCIP destab – lowers stability of the mouse p/CIP coactivator protein; Q05BA5; F442A p/CIP-EGFP cells, EGFP fluorescence, 16 h; decrease of EGFP signal, % at 10 µM; hit rate 0.01% among 290,000;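 active means EGFP signal decrease of at least 30% at 10 µM or well 3 SD below plate mean, unless failing retest; inactive means the rest, including hits failing retest or dose response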
Arr-AP2 CP1 – human beta-arrestin and AP2 interaction inhibition, cherry pick; shares compounds with Arr AP2 block; GST-AP2 beads, FITC arrestin peptide binding, flow cytometry; GST-fused beta2-adaptin appendage, R879A mutant; hit rate 2% among 1,300; AID 504908; inhibition, % at 10 µM;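 active means inhibition above a set limit, roughly 3 SD of non-fluorescent compound noise, cut at about 38% in these data; inactive means inhibition at or below that limit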;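 further: loss of bead fluorescence from 50 nM FITC arrestin peptide bound to appendage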
GST GSH counter – GST-GSH bead binding interference, counter-screen; shares compounds with Arr AP2 block; GST-fluorescein binding to GSH beads, fluorescence; inhibition, % at 10 µM; hit rate 2% among 1,300;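 active means inhibition above 50%, about 3 SD of the inhibition seen with non-fluorescent compounds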;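 further: fluorescein maleimide labelled GST captured on 4 micron glutathione beads; higher means more loss of bead fluorescence from quenching or blocked binding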
Large screens that a line does not name were inactive (follow-up assays come after a bar, where shown).

Cc1cccc([C@@H]2[C@@H]3C(=O)N(Cc4ccccc4)C(=O)[C@@H]3[C@]3(C)C(=O)N(c4ccc(C(F)(F)F)cc4)C(=O)N23)c1	none
Cc1cccc(NC(=S)N2CCN(C(=O)c3ccco3)CC2)c1	none
COc1cc2c(cc1NC(=O)CSc1ccc(C)cc1)oc1ccccc12	none (no result: Hep lipid drop) | Arr-AP2 CP1 inactive | GST GSH counter inactive
Cn1nc(C(F)(F)F)c(-c2ccc(Br)cc2)c1NC(=O)c1cccnc1	none
COc1ccc(CCC(=O)N2CCN(S(=O)(=O)c3cccc(Cl)c3)CC2)cc1	Arr AP2 block 56 (no result: Hep lipid drop, Fh CTSL1 inh, pCIP destab) | Arr-AP2 CP1 inactive | GST GSH counter inactive
Cc1ccccc1CN1CCN(CC2CC2)CC1CCO (stereo not drawn)	Arr AP2 block 57 | Arr-AP2 CP1 inactive | GST GSH counter inactive
Cc1ccc(C2/C(=C(/O)c3ccc(Br)cc3)C(=O)C(=O)N2Cc2ccco2)o1 (stereo not drawn)	none (no result: Hep lipid drop)
COC(=O)c1ccc(C(C(=O)NC2CCCCC2)N(Cc2ccc(F)cc2)C(=O)Cc2cccs2)cc1 (stereo not drawn)	none
Cc1ccccc1C(=O)Nc1cccc(N)c1	none
Cc1ccc(S(=O)(=O)Nc2ccc(O)c(Sc3ncn[nH]3)c2)cc1	none
COc1cc2c(cc1NC(=O)Cc1ccc(C)cc1)oc1ccccc12	none | Arr-AP2 CP1 inactive | GST GSH counter inactive
CCN(C[C@H]1N[C@@](Cc2ccccc2)(C(=O)OC)[C@H]2C(=O)N(C)C(=O)[C@@H]12)C(=O)c1ccc(C)cc1	none (no result: Hep lipid drop, Fh CTSL1 inh, pCIP destab)
Cc1csc(=Nc2cccnc2)n1CC1CCCCC1	Arr AP2 block 70 | Arr-AP2 CP1 inactive | GST GSH counter inactive
C/C(CCC1CC(C)OC1=O)=N\NC(N)=S (stereo not drawn)	none
Cc1ccc(C2Nc3cccc4cccc(c34)N2)s1	Arr AP2 block 87 | Arr-AP2 CP1 inactive | GST GSH counter inactive
COc1ccc(OC)c(-n2nnnc2SCC(=O)N2CCN(C(=O)c3ccco3)CC2)c1	none
CCN1CCN(Cc2c(OC)ccc3ccccc23)CC1	none
Cc1ccc(C(=O)Nc2c(-c3cccs3)nc3cc(C)ccn23)cc1	none
CC(CCc1ccccc1)NC(=O)/C=C/c1ccc(Cl)cc1 (stereo not drawn)	none
Cc1ccn2c(NC(=O)C(C)(C)Oc3ccc(Cl)cc3)c(-c3cccs3)nc2c1	Arr AP2 block 60 | Arr-AP2 CP1 inactive | GST GSH counter inactive
Cc1noc(C)c1NC(=O)Nc1cccc2c1O[C@H](CN(C)S(=O)(=O)c1ccccc1)[C@@H](C)CN([C@H](C)CO)C2=O	none (no result: Hep lipid drop, Fh CTSL1 inh, pCIP destab)
CC(Oc1ccc(Br)cc1)C(=O)N1CCC(C(N)=O)CC1 (stereo not drawn)	Arr AP2 block 59 | Arr-AP2 CP1 inactive | GST GSH counter inactive
CCCCCC(O)(c1ccc(OC)cc1)C(CN1CCOCC1)c1ccccc1 (stereo not drawn)	none
COc1cc2c(cc1NC(=O)COC(=O)c1ccc(C(C)(C)C)cc1)oc1ccccc12	none | Arr-AP2 CP1 inactive | GST GSH counter inactive
N=c1c2cn[nH]c2nc(SCC(=O)c2ccc(Br)cc2)n1-c1ccc(Br)cc1	Arr AP2 block 74 | Arr-AP2 CP1 inactive | GST GSH counter inactive
COc1ccc(NC(=O)CCCC(=O)c2ccccc2)cc1OC	Arr AP2 block 61 | Arr-AP2 CP1 inactive | GST GSH counter inactive
COc1ccc(/C=C2\SC(=S)N(CCCC(=O)Nc3cc(C)on3)C2=O)cc1OC	Arr AP2 block 76 | Arr-AP2 CP1 inactive | GST GSH counter inactive
O=C(NCC1CCCO1)c1nc(Cn2ccc([N+](=O)[O-])n2)no1 (stereo not drawn)	none
Cc1ccc(C(C)(C)NC(=O)C2CCC(=O)N(Cc3ccccc3F)C2)cc1 (stereo not drawn)	none | Arr-AP2 CP1 inactive | GST GSH counter inactive
CSc1ccccc1C(=O)Nc1ccc(C)c(C)c1	Arr AP2 block 54 | Arr-AP2 CP1 inactive | GST GSH counter inactive
COc1ccc(OCc2nnc(SCc3ccc(C(=O)O)cc3)o2)cc1	none
COc1ccccc1NC(=O)CC(=O)c1ccccc1	none | Arr-AP2 CP1 inactive | GST GSH counter inactive
CCOC(=O)c1ccc(N=Cc2c(O)c3ccccc3oc2=O)cc1	none
Cc1ccc(NC(=O)CC(=O)c2ccccc2)cc1C	none | Arr-AP2 CP1 inactive | GST GSH counter inactive
O=C(CC(=O)c1ccccc1)Nc1ccc(Cl)cc1	none | Arr-AP2 CP1 inactive | GST GSH counter inactive
O=C(NCCN1CCOCC1)c1ccc2c(c1)N(Cc1ccccc1)C(=O)c1ccccc1S2	Arr AP2 block 62 | Arr-AP2 CP1 inactive | GST GSH counter inactive
COc1cc2c(cc1NC(=O)CSc1cccc[n+]1[O-])oc1ccccc12	Arr AP2 block 56 | Arr-AP2 CP1 inactive | GST GSH counter inactive
